Tested on: MS2 coat protein
Experiment: apparent Kd, MS2 coat protein; higher = weaker binding; RNA-MaP array; FMN 200 µM where present
Summary of the method: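 Designs were transcribed by stalled E. coli RNA polymerase on Illumina sequencing-chip clusters. They were titrated with SNAP-549-labelled MS2 coat protein from 0.7 or 1.5 nM, doubling to 3 µM, in 100 mM Tris-HCl pH 7.5, 80 mM KCl, 4 mM MgCl2, BSA, DTT, yeast tRNA and Tween-20, without and then with constant ligand. The apparent Kd is the median of filtered per-cluster fits after normalisation of green signal to red-channel RNA signal and control-cluster median Fmax.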

[1] = designed as: ON switch for flavin mononucleotide, no ligand
[2] = ligand present: flavin mononucleotide, designed as: ON switch for flavin mononucleotide
[3] = designed as: OFF switch for flavin mononucleotide, no ligand
[4] = ligand present: flavin mononucleotide, designed as: OFF switch for flavin mononucleotide

Row | Sequence | apparent Kd [1] [nM] | apparent Kd [2] [nM] | apparent Kd [3] [nM] | apparent Kd [4] [nM]
1 | GGGUACAUGGGAGGAUAUCAUGUAGAUACAUGAGGAUCACCCAUGUCGAUGGAGACAUCGGAGAUUGAGAAGGCCCAUGUACCG | 696 | 36.1 | – | –
2 | CGUCUAUGCCAGAAGGCAUGAAACAUGAGGAUCACCCAUGUCAAAGACAUGAGGAUAUGGCAUAGACGAAAAGUGCGAAAGCAC | 4.32 | 3.27 | – | –
3 | CACGAUGAUGUAGGAUAUAUGCUGGAAUACAGCAUAGAAGGACAUGAGGAUCACCCAUGUAAAGUGUCUCCAAAUAACAUCGUG | – | – | 30.3 | 77.5
4 | GGAUGAUAAAUAGGAUAUUAAUUGUAAUUAGGUUAAGAAGGAUUAAUGAUUUAAACGACCAGUUACAUGAGGAUCACCCAUGUU | 177 | 161 | – | –
5 | CUGUGUCCGCAGGAUAUGUUAUCCUGAAGGAUCACAGAAGGGCGGACAUGAGGAUCACCCAUGUGAGCCAAAGA | – | – | 16.2 | 17.3
6 | GCCAGGUGGGUAGGAUAUGGCUAUGUCUCAUUGCUAGAAGGACCAACUGCUACAUGAGGAUCACCCAUGUCGUAGUGCACCCGG | 78.9 | 25.4 | – | –
7 | UGGUACUAGGGAGGAUAUGGGAAGAUACAUGAGGAUCACCCAUGUUUAAGAAUGCCGCGAGGCAACUAGAAGGCCCUAGUACCU | 398 | 19.6 | – | –
8 | CAGCCCUGAGGAUAUCCAUCCUUGUACAUGAGGAUCACCCAUGUUUUCCUCUGGGCUUUCGGAGAAGGCAGGUAUC | – | – | 74.4 | 68.5
9 | AAAAAGGGAGGAUAUACAUGAGGAUCACCCAUGUGAAAAAAAAAAAAAAAAAAAAAAAGUAGAAGGCCCAAAAA | – | – | 67.1 | 53.8
10 | GCGAUGAUCGAGAAGGCCACUACAUGAGGAUCACCCAUGUCGUGGUGUAUUGGAGGAUAUCGAUUGGCGCCUUAUGAGGACAUG | – | – | 5.49 | 8.22
11 | CGCUAGUCAGGAUAUACGCACAUGUCACCAGACGUGAAGGGACAUGAGGAUCACCCAUGUAGAAGGGACUAGCC | – | – | 98.5 | 246
12 | UAGUAUAAGGGCAUUACACAUGAGGAUCACCCAUGUACGUUAGAGGAUAUGCAUUCCAGUCGAACGUAGAAGGUUAGAGAAGGG | – | – | 211 | 176
13 | GUUUUAUAGAUCCAUUUUAACAACAUGAGGAUCACCCAUGUGCAGGAUAUCGUUUGUUUUAUAUUCGAGAAGGGCAAAUUCAUU | – | – | 44.3 | 102
14 | GGAUAGUGUCGUUAUCCGUAGCGAACAUGAGGAUCACCCAUGUAGGAUAUGUUAUUAAACUAAUAACAGAAGGGCGUUAGUCUC | – | – | 37.1 | 42.8
15 | GGGUACAUCGGAGGAUAUCAUGUAAAUACAUGAGGAUCACCCAUGUCGAUGGAGACAUCGGAGAUUGAGAAGGCCGAUGUGCCG | 145 | 9.5 | – | –
16 | CAGACGUCAGGAUAUCUGAUGUCUAACUUCGGUUAGACAUCAGAGAAGGGACAUGAGGAUCACCCAUGUCUGAA | – | – | 25.4 | 23.6
17 | UAUUAGUAAGGAUAUCUCGUCAUGGAGGAAACUCCAUGACGAGAGAAGGUACAUGAGGAUCACCCAUGUCUAUU | – | – | 16.1 | 18.3
18 | GUAGCAUACCAAGGAUAUUCAGGGCGUGGAUAGACAUGAGGAUCACCCAUGUGGCGAAAGCCUAGGGAGAAGGUGGAAUGCUAC | 36.1 | 20.1 | – | –
19 | AGACUGAAGCAAGGAUAUUGUAAAGUUAUCGUACAAGAAGGUGCUGUUUAUGUCUCUUUACAUGAGGAUCACCCAUGUUUUUAA | 22.6 | 24.2 | – | –
20 | AACAAUGGUUAACAUGAGGAUCACCCAUGUUGGAAGCCUUCACAGGAUAUGUAGCGGGCAUACGCACAGAAGGGUGAUCGCGGU | 37.5 | 32.6 | – | –
21 | CUCAUGUGAGGAUAUCAGUAGUAAAAAAAUAAAAUUACUACUGAGAAGGCACAUGAGGAUCACCCAUGUACCUU | – | – | 70.7 | 72
22 | GAAUAUUCGUUGAACAUGAGGAUCACCCAUGUAACUUGACAUGAGGAUAUGGAUUCUAAUUGGAUCCAGAAGGUAUGAAUAUUC | – | 91.8 | – | –
23 | GUCAGCUCGUGAGGAUAUACAACACUGCUUCGGCAGUGUAUUAAGAUCACAUGAGGAUCACCCAUGUAGAAGGCACGAGCUGAC | – | – | 12.9 | 251

Source: the EternaBench riboswitch data
